Measured values published in ChEMBL document CHEMBL4513216, “Probing the Open Global Health Chemical Diversity Library for Multistage-Active Starting Points for Next-Generation Antimalarials” (ACS Infect Dis, 2020).

Assay: Toxicity liver stage against HepG2, at 10uM
Assay type: cell-based
Set-up: test concentration 10 uM, cell line HepG2-A16-CD81EGFP
Conditions: human, HepG2-A16-CD81EGFP cells; read-out: INHIBITION
Outline: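 Uninfected HepG2-A16-CD81EGFP cells, 3 × 10^3 per well, 1536-well, plated on prespotted compound at 10 μM final, parasite-free screening media added to match infected plates; puromycin 10 μM positive, DMSO 0.5% negative; run in parallel with 48 h PbLuc assay at 37 °C, 5% CO2; viability by CellTiter-Glo luminescence, normalized to controls.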
Work on Cc1ccc(C(=O)N(C)CC(=O)NCC(F)(F)F)cn1 yielded a cytotoxicity at 10 µM of -4.46%.
Work on CC(C)NC(=O)N1CCN2C(=O)N(Cc3ccc(F)cc3)C[C@H]2C1 yielded a cytotoxicity at 10 µM of 0.88%.
COC(=O)N1CC[C@@]2(O)CCCC[C@H]2[C@@H]1c1ccc2c(c1)OCO2 gave a cytotoxicity at 10 µM of 2.91%.
In the case of Cc1noc(C)c1S(=O)(=O)NCC(O)c1ccc2c(c1)CCO2 (centres undefined), the cytotoxicity at 10 µM is reported as 0.407%.
COc1ccc(C(=O)N2CCO[C@H]3[C@H](OCC4CC4)CC[C@@H]32)cc1F showed a cytotoxicity at 10 µM of 18.2%.
CN(C)CCNC(=O)c1nc2c(o1)CN(c1ncccn1)C2 gave a cytotoxicity at 10 µM of -0.603%.
Work on CCOC(=O)C1CCN(C(=O)c2cc(F)ccc2-n2cnnn2)CC1 yielded a cytotoxicity at 10 µM of -0.121%.
In the case of CCn1ncc2c1C(COC)CN(Cc1ccc(OC)cc1)C2 (centres undefined), the cytotoxicity at 10 µM is reported as 11.4%.
Work on Cc1nc(CN2C[C@@H]3OCCN(c4ncc(F)cn4)[C@@H]3C2)cs1 yielded a cytotoxicity at 10 µM of -8.52%.
In the case of CN1CCc2c1nc1c(c2N)CCC1, the cytotoxicity at 10 µM is reported as 0.0371%.
Molecule Cc1nn(C)c2c(NCc3ccccn3)ncnc12 has a cytotoxicity at 10 µM of -5.2%.
With O=S(=O)(c1ccc(F)c(F)c1)n1cc(Cl)cn1 the cytotoxicity at 10 µM was 4.66%.
With CNC(=O)c1sc2ccccc2c1CC1CCCCN1Cc1ncc[nH]1 (centres undefined) the cytotoxicity at 10 µM was 2.35%.
For Cc1cc(C)c(S(N)(=O)=O)cc1C(=O)NCCN1CCCCC1, the cytotoxicity at 10 µM was -5.52%.
Work on CN(C(=O)OC(C)(C)C)C1CCN(C(=O)c2cc(Cl)c[nH]2)C1 (centres undefined) yielded a cytotoxicity at 10 µM of 2.5%.
Cc1ccc(C(=O)NCc2cc(F)ccc2N2CCCN(C)CC2)o1 showed a cytotoxicity at 10 µM of -9.7%.
For COc1cc(NC2CCCN(c3ncccc3C#N)C2)cc(OC)c1 (centres undefined), the cytotoxicity at 10 µM was -9.25%.
Work on Cc1cc(C)n(CC(C)CNC(=O)NCc2c(C)cc(C)[nH]c2=O)n1 (centres undefined) yielded a cytotoxicity at 10 µM of -7.86%.
With C=C(C)CN1CCC(NC(=O)Nc2ccc(F)c(C(N)=O)c2)CC1 the cytotoxicity at 10 µM was -6.08%.
With Cc1cc(C(=O)NC2=NCCS2)c(C)n1-c1ccccn1 the cytotoxicity at 10 µM was 6.25%.
For Cc1occc1C(=O)NCC(=O)NCCOc1ccc2c(c1)CCC2, the cytotoxicity at 10 µM was -2.83%.
With Cc1cnn(CC2CCCN2Cc2cc(=O)n3cc(C)ccc3n2)c1 (centres undefined) the cytotoxicity at 10 µM was -10.9%.
Work on COc1ccc(N)c(N2CCN(C(C)=O)CC2)n1 yielded a cytotoxicity at 10 µM of -6.22%.
Work on Cc1cc(NC(=O)CN(C)CC2CCCN2c2cccnn2)n(C)n1 (centres undefined) yielded a cytotoxicity at 10 µM of 7.85%.
In the case of Cn1cnnc1-c1ccnc(NCc2ccc3c(c2)OCCO3)c1, the cytotoxicity at 10 µM is reported as -11%.
Cc1nn(CC(C)C)c(N(C)C)c1CNCCCNS(C)(=O)=O gave a cytotoxicity at 10 µM of 1.73%.
For CC(NC(=O)c1cccs1)C(=O)NS(=O)(=O)c1ccc(C#N)cc1 (centres undefined), the cytotoxicity at 10 µM was 5.11%.
With O=C(Nc1ccc(-n2cccn2)cc1)N1CCC(O)C1 (centres undefined) the cytotoxicity at 10 µM was 19.9%.
CSCCN1C(=O)CC(C)(c2ccc(Br)cc2)C1=O (centres undefined) showed a cytotoxicity at 10 µM of -8.98%.
CCc1nc(CCNc2ccc(S(N)(=O)=O)cc2C#N)cs1 gave a cytotoxicity at 10 µM of -54.6%.
Cc1nc(-c2ccc(Cl)s2)sc1C(=O)O showed a cytotoxicity at 10 µM of 7.51%.
With N#Cc1ccc(N2CCCN(CC(=O)N3CCOCC3)CC2)cc1 the cytotoxicity at 10 µM was 6.62%.
Molecule COCCN1CCC(CNC(=O)C2(C#N)CCCC2)CC1 has a cytotoxicity at 10 µM of 6.93%.
For CN(C1CCCC1)C(C)(C)C(=O)NCCS(C)(=O)=O, the cytotoxicity at 10 µM was -49.7%.
In the case of c1cnc(N2CCO[C@H]3CN(CC4CCCC4)C[C@H]32)cn1, the cytotoxicity at 10 µM is reported as -101%.
Work on O=C1N(c2ccsc2)CCC12CCCN(c1ccccn1)C2 (centres undefined) yielded a cytotoxicity at 10 µM of -103%.
With CC(=O)N1CCC2(CCN(CC3CCOC3)C2)CC1 (centres undefined) the cytotoxicity at 10 µM was -95%.
Molecule O=C(c1cccnc1)N1C[C@@H]2CN(CCN3CCCC3)C(=O)[C@@H]2C1 has a cytotoxicity at 10 µM of -113%.
With O=C(Cc1ccco1)N1C[C@H]2CCC[C@@]2(COc2cccnc2)C1 the cytotoxicity at 10 µM was -109%.
With O=C(C1=CCCC1)N1C[C@@H]2COC[C@]2(COCc2ccncc2)C1 the cytotoxicity at 10 µM was -96.4%.
CN(C)C(=O)NC1COC2(CCN(C(=O)Nc3ccccc3)CC2)C1 (centres undefined) gave a cytotoxicity at 10 µM of 0.179%.
Molecule O=C1CCC2(CCNCC2)CN1Cc1nnc2ccccn12 has a cytotoxicity at 10 µM of -0.949%.
With Cc1nc(CC(=O)NCCN2CCC(c3ccccc3C)C2)cs1 (centres undefined) the cytotoxicity at 10 µM was -40%.
In the case of CCN1CC(c2ccccc2)CC2(CCN(Cc3ncc[nH]3)CC2)C1 (centres undefined), the cytotoxicity at 10 µM is reported as 8.25%.
Molecule CN(Cc1nc(Cc2cccc(C(F)(F)F)c2)no1)CC1CCCCO1 (centres undefined) has a cytotoxicity at 10 µM of 3.64%.
Molecule Cc1c[nH]c(CN2CCC3(CCCN(Cc4ccc(F)c(F)c4)C3)C2)n1 (centres undefined) has a cytotoxicity at 10 µM of -7.22%.
Cc1ccncc1C(=O)N1C[C@H]2CN(CC3CCC3)C[C@@]2(C(=O)O)C1 gave a cytotoxicity at 10 µM of -5.73%.
CCCc1nc(N(C)CCc2noc(C(C)C)n2)c2cnn(C)c2n1 showed a cytotoxicity at 10 µM of 3.86%.
With Cc1cc(NC(C)Cc2cccs2)n2nccc2n1 (centres undefined) the cytotoxicity at 10 µM was 1.22%.
CN(C(=O)c1cccnc1)C1CCCN(CCc2ccccc2)C1 (centres undefined) showed a cytotoxicity at 10 µM of -3.59%.
Work on Cc1cc(C)n(C2CCN(c3ncnc4c3CCNCC4)C2)n1 (centres undefined) yielded a cytotoxicity at 10 µM of 7.82%.
N#Cc1nccnc1N1CCC(C(O)c2cccs2)CC1 (centres undefined) gave a cytotoxicity at 10 µM of -38%.
In the case of C=C(C)COc1cccc(C(=O)N(C)C(C)c2ccncn2)c1 (centres undefined), the cytotoxicity at 10 µM is reported as -50%.
CCN(Cc1ccc(C(C)C)cc1)C(=O)c1csc(CN(C)C)n1 showed a cytotoxicity at 10 µM of -3.84%.
O=C(C1CNCCN1C(=O)CCc1cccnc1)N1CCOCC1 (centres undefined) showed a cytotoxicity at 10 µM of 4.82%.
For Nc1nc(Cn2ccnc2-c2cc(CN3CCCC3)cs2)cs1, the cytotoxicity at 10 µM was 1.4%.
O=C(O)c1cccnc1CN1CCOc2ccccc2C1 showed a cytotoxicity at 10 µM of 7.66%.
With CCC(=O)N1CCC(n2cc(C(C)(C)O)nn2)CC1 the cytotoxicity at 10 µM was 3.92%.
With COc1cc(-c2cc(NC3CCCC3)nc3[nH]ccc23)nc(N)n1 the cytotoxicity at 10 µM was 10.2%.
For Cc1nn(C)c(C)c1CN(C(=O)c1cnc(O)cn1)C(C)C, the cytotoxicity at 10 µM was 2.62%.
Work on Cc1cc(C2CCCCN2C(=O)CN2CC3(CCNCC3)OC2=O)no1 (centres undefined) yielded a cytotoxicity at 10 µM of 8.69%.
CCCc1nnc(N2CCC3(CC2)CN(C)C(=O)O3)o1 showed a cytotoxicity at 10 µM of 2.64%.
Work on Cc1nc(N2CCC(C(O)c3nccn3C)CC2)c2nc(C)oc2n1 (centres undefined) yielded a cytotoxicity at 10 µM of -2.22%.
CCCN(Cc1nccn1C)C(=O)c1cc(C)nc(C)n1 showed a cytotoxicity at 10 µM of 2.37%.
COc1cc2c(cc1CNC(=O)C(C)n1ccnc1C(C)C)OCCO2 (centres undefined) showed a cytotoxicity at 10 µM of -1.3%.
Work on Cc1cnn(C(C)C2CC2)c1NC(=O)c1ccco1 (centres undefined) yielded a cytotoxicity at 10 µM of -1.19%.
O=C(CCC(F)(F)F)N1CCN(Cc2ccncc2)[C@@H]2CS(=O)(=O)C[C@@H]21 gave a cytotoxicity at 10 µM of -2.11%.
With COc1ccc(C(=O)C2CCCN(c3cc(C#N)ccn3)C2)cc1OC (centres undefined) the cytotoxicity at 10 µM was -0.312%.
Molecule CC1CCCCN1c1nc2c(c(=O)[nH]1)CCN(Cc1cccnc1)C2 (centres undefined) has a cytotoxicity at 10 µM of -6.15%.
Work on CN(c1ccncn1)C1CC2(CCN(C(=O)c3cccs3)C2)C1 (centres undefined) yielded a cytotoxicity at 10 µM of -5.05%.
Cc1cn2c(n1)CCC(NC(=O)c1ccc(S(C)(=O)=O)o1)C2 (centres undefined) showed a cytotoxicity at 10 µM of -6.92%.
Cc1noc([C@@H]2C[C@H]3CN(Cc4ccc5c(c4)OCO5)C[C@H]3O2)n1 gave a cytotoxicity at 10 µM of -113%.
With CC(C)N1CCc2c(C(=O)N3CCOCC3)nn(C)c2C1 the cytotoxicity at 10 µM was -105%.
For COc1cccc(C(=O)N2CC[C@@H]3[C@H](CC2)N(C)CCS3(=O)=O)c1, the cytotoxicity at 10 µM was -129%.
O=C([C@@H]1C[C@@H]2CCN(c3cccc(F)c3)C[C@H]2O1)N1CCCC1 gave a cytotoxicity at 10 µM of -1.34%.
In the case of CN(C)CCO[C@@H]1CC[C@H]2[C@H]1OCCN2C(=O)c1ccc(F)cc1, the cytotoxicity at 10 µM is reported as -7.1%.
CC(C)CN1C[C@H]2CCN(Cc3cccnc3)CC[C@H]2S1(=O)=O showed a cytotoxicity at 10 µM of -1.8%.
Work on O=C(NC1CCC1)[C@@H]1CC[C@@H]2[C@@H](CCN2CCc2ccccc2)O1 yielded a cytotoxicity at 10 µM of -127%.
In the case of Cc1ccc(N2CC[C@H](OCC3CC3)[C@@H]2Cc2cccnc2)nn1, the cytotoxicity at 10 µM is reported as 1.13%.
